{"source": "ChEMBL document CHEMBL4152240", "about": "“Synthesis, cytotoxicity and structure-activity relationship of indolizinoquinolinedione derivatives as DNA topoisomerase IB catalytic inhibitors” (2018)", "key": {"[1]": {"system": "Huh-7", "experiment": "Cytotoxicity against human HuH7 cells assessed as growth inhibition after 72 hrs by MTT assay", "format": "functional", "settings": "Huh-7, 72 h", "how_it_was_run": "(§1)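 Five-dose MTT growth assay, compounds predissolved in DMSO, 72 h exposure at 37 C. Cells kept in RPMI-1640 or DMEM, 37 C, 5% CO2, passage 3-6. MTT (1 mg/mL in PBS) added for 4 h, formazan dissolved in DMSO, OD 570 nm. GI50 (50% growth inhibition) by nonlinear regression. Means ± SD, at least three repeats.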"}, "[2]": {"system": "HCT-116", "experiment": "Induction of apoptosis in human HCT116 cells after 12 hrs by annexin V-FITC/propidium iodide staining-based flow cytometric method", "format": "functional, cell-based"}, "[3]": {"molecular_target": "T1, Topoisomerase I (Bos taurus) (UniProt Q2HPH0)", "T1 sequence (whole entry)": "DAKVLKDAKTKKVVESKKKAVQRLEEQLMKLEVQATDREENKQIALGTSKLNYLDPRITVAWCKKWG", "experiment": "Inhibition of calf thymus TOP1-mediated relaxation of supercoiled pBR322 DNA after 30 mins by agarose gel electrophoresis", "how_it_was_run": "(§2)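 0.5 µg supercoiled pBR322 in buffer (10 mM Tris-HCl pH 7.5, 50 mM KCl, 5 mM MgCl2, BSA, DTT) with 1 unit calf thymus TOP1, with or without compound (0.2-125 µM), 30 min at 37 C. Run on 0.8% agarose/TBE at 4.6 V/cm for 1.5 h, gel red stained. Activity graded in bands (e.g. +++ 81-120%). At least two independent repeats.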"}, "[4]": {"system": "HCT-116", "experiment": "Induction of apoptosis in human HCT116 cells assessed as early apoptotic cells at 1 uM after 12 hrs by annexin V-FITC/propidium iodide staining-based flow cytometric method (reference value: 0.47 to 1.19%)", "format": "functional"}, "[5]": {"system": "HCT-116", "experiment": "Induction of apoptosis in human HCT116 cells assessed as viable cells at 9 uM after 12 hrs by annexin V-FITC/propidium iodide staining-based flow cytometric method (reference value: 97.60 to 98.95%)", "format": "functional", "settings": "HCT-116, 12 h, read-out: Activity"}, "[6]": {"experiment": "Resistance ratio of GI50 for human HepG2/ADR cells to GI50 for human HepG2 cells", "format": "functional", "how_it_was_run": "(§3)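 Resistance ratio: the GI50 in the resistant or TOP1-knockdown subline divided by the GI50 in the matching parental line.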"}, "[7]": {"molecular_target": "T1, Topoisomerase I (Bos taurus)", "experiment": "Inhibition of calf thymus TOP1-mediated relaxation of supercoiled pBR322 DNA at 25 uM after 30 mins by agarose gel electrophoresis relative to camptothecin", "how_it_was_run": "as §2"}, "[8]": {"system": "MCF7", "experiment": "Cytotoxicity against human MCF7 cells assessed as growth inhibition after 72 hrs by MTT assay", "format": "functional", "settings": "MCF7, 72 h", "how_it_was_run": "(§4)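 MTT growth assay in drug-resistant sublines and parental lines. HCT116-siTop1 was made by transfecting HCT116 with shRNA vectors expressing TOP1 siRNA. MCF-7, HepG2 and their ADR-resistant lines were gifts. Five-dose DMSO-predissolved compounds for 72 h at 37 C, then MTT 4 h, DMSO solubilization, OD 570 nm. GI50 by nonlinear regression. At least three repeats.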"}, "[9]": {"experiment": "Resistance ratio of GI50 for human RC0.1 cells to GI50 for human DU145 cells", "format": "functional"}, "[10]": {"experiment": "Resistance ratio of GI50 for human MCF7/ADR cells to GI50 for human MCF7 cells", "format": "functional", "how_it_was_run": "as §3"}, "[11]": {"system": "HCT-116", "experiment": "Induction of apoptosis in human HCT116 cells assessed as late apoptotic cells at 9 uM after 12 hrs by annexin V-FITC/propidium iodide staining-based flow cytometric method (reference value: 0.34 to 0.81%)", "format": "functional"}, "[12]": {"system": "HCT-116", "experiment": "Induction of apoptosis in human HCT116 cells assessed as late apoptotic cells at 3 uM after 12 hrs by annexin V-FITC/propidium iodide staining-based flow cytometric method (reference value: 0.34 to 0.81%)", "format": "functional"}, "[13]": {"system": "HCT-116", "experiment": "Induction of apoptosis in human HCT116 cells assessed as early apoptotic cells at 9 uM after 12 hrs by annexin V-FITC/propidium iodide staining-based flow cytometric method (reference value: 0.47 to 1.19%)", "format": "functional"}, "[14]": {"system": "HCT-116", "experiment": "Induction of apoptosis in human HCT116 cells assessed as viable cells at 3 uM after 12 hrs by annexin V-FITC/propidium iodide staining-based flow cytometric method (reference value: 97.60 to 98.95%)", "format": "functional", "settings": "HCT-116, 12 h, read-out: Activity"}, "[15]": {"system": "A549", "experiment": "Cytotoxicity against human A549 cells assessed as growth inhibition after 72 hrs by MTT assay", "format": "functional", "settings": "A549, 72 h", "how_it_was_run": "as §1"}, "[16]": {"system": "DNA", "experiment": "Induction of unwinding effect of Escherichia coli relaxed pBR322 DNA at 1 to 9 uM preincubated with DNA for 10 mins followed by excess calf thymus TOP1 addition and measured after 30 mins by agarose gel electrophoresis", "format": "nucleic-acid assay", "how_it_was_run": "(§5)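 Compound (1, 3, 9 µM) preincubated with pBR322 DNA, supercoiled or relaxed, at room temperature for 10 min. Excess TOP1 then added and incubated 30 min at 37 C. Stopped with SDS/proteinase K. Ethidium bromide (0.3-1.2 mg/L) as positive control. Run on 0.8% agarose in TBE at 4.6 V/cm for 1.5 h, stained with gel red, UV visualized.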"}, "[17]": {"system": "NCI/ADR-RES", "experiment": "Cytotoxicity against human MCF7/ADR cells assessed as growth inhibition after 72 hrs by MTT assay", "format": "functional", "how_it_was_run": "as §4"}, "[18]": {"system": "CCRF-CEM", "experiment": "Cytotoxicity against human CCRF-CEM cells assessed as growth inhibition after 72 hrs by MTT assay", "format": "functional", "how_it_was_run": "as §1"}, "[19]": {"system": "HCT-116", "experiment": "Cytotoxicity against human HCT116 cells assessed as growth inhibition after 72 hrs by MTT assay", "format": "functional", "settings": "HCT-116, 72 h", "how_it_was_run": "as §1"}, "[20]": {"experiment": "Cytotoxicity against human HepG2/ADR cells assessed as growth inhibition after 72 hrs by MTT assay", "format": "functional", "settings": "HepG2, 72 h", "how_it_was_run": "as §4"}, "[21]": {"molecular_target": "T1, Topoisomerase I (Bos taurus)", "experiment": "Inhibition of calf thymus TOP1-mediated relaxation of supercoiled pBR322 DNA at 125 uM after 30 mins by agarose gel electrophoresis relative to control", "how_it_was_run": "as §2"}, "[22]": {"system": "DNA", "experiment": "Induction of unwinding effect of Escherichia coli supercoiled pBR322 DNA at 1 to 9 uM preincubated with DNA for 10 mins followed by excess calf thymus TOP1 addition and measured after 30 mins by agarose gel electrophoresis", "format": "nucleic-acid assay", "how_it_was_run": "as §5"}, "[23]": {"system": "HCT-116", "experiment": "Cytotoxicity against human HCT116 cells expressing TOP1 siRNA assessed as growth inhibition after 72 hrs by MTT assay", "format": "functional", "settings": "HCT-116, 72 h", "how_it_was_run": "as §4"}, "[24]": {"system": "DU-145", "experiment": "Cytotoxicity against human DU145 cells assessed as growth inhibition after 72 hrs by MTT assay", "format": "functional", "settings": "DU-145, 72 h", "how_it_was_run": "as §1"}, "[25]": {"system": "HCT-116", "experiment": "Induction of apoptosis in human HCT116 cells assessed as viable cells at 1 uM after 12 hrs by annexin V-FITC/propidium iodide staining-based flow cytometric method (reference value: 97.60 to 98.95%)", "format": "functional", "settings": "HCT-116, 12 h, read-out: Activity"}, "[26]": {"experiment": "Resistance ratio of GI50 for human HCT116 cells expressing TOP1 siRNA to GI50 for human HCT116 cells", "format": "functional", "how_it_was_run": "as §3"}, "[27]": {"system": "HCT-116", "experiment": "Induction of apoptosis in human HCT116 cells assessed as late apoptotic cells at 1 uM after 12 hrs by annexin V-FITC/propidium iodide staining-based flow cytometric method (reference value: 0.34 to 0.81%)", "format": "functional"}, "[28]": {"experiment": "Cytotoxicity against human RC0.1 cells assessed as growth inhibition after 72 hrs by MTT assay", "format": "functional"}, "[29]": {"system": "HepG2", "experiment": "Cytotoxicity against human HepG2 cells assessed as growth inhibition after 72 hrs by MTT assay", "format": "functional", "settings": "HepG2, 72 h", "how_it_was_run": "as §4"}, "[30]": {"system": "HCT-116", "experiment": "Induction of apoptosis in human HCT116 cells assessed as early apoptotic cells at 3 uM after 12 hrs by annexin V-FITC/propidium iodide staining-based flow cytometric method (reference value: 0.47 to 1.19%)", "format": "functional"}, "[31]": {"molecular_target": "T1, Topoisomerase I (Bos taurus)", "settings": "0.2 to 1 uM"}, "[32]": {"system": "DNA", "experiment": "Induction of unwinding effect of Escherichia coli supercoiled pBR322 DNA at 0.3 to 1.2 mg/L preincubated with DNA for 10 mins followed by excess calf thymus TOP1 addition and measured after 30 mins by agarose gel electrophoresis", "format": "nucleic-acid assay", "how_it_was_run": "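Supercoiled or relaxed pBR322 DNA was preincubated with ethidium bromide (0.3, 0.6, 1.2 mg/L, positive control) for 10 min at room temperature. Excess TOP1 was then added for 30 min at 37 °C. The reaction was stopped with SDS/proteinase K, run on 0.8% agarose in TBE at 4.6 V/cm for 1.5 h, then gel-red stained and UV imaged.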"}}, "note": "Activity calls are given as the source filed them. The calls are words filed in the database; no cut-off is given here.", "data": [{"smiles": "O=C1c2cccnc2C(=O)c2c1c(C(=O)OCCN1CCCC1)c1c(F)cccn21", "values": [{"measurement": "GI50", "setting": "[1]", "result": 120, "unit": "nM"}, {"measurement": "Activity", "setting": "[2]", "result": "Dose-dependent effect"}, {"measurement": "inhibition", "setting": "[3]", "result": "Dose-dependent effect"}, {"measurement": "Activity", "setting": "[4]", "result": 0.79, "unit": "%"}, {"measurement": "viability at 9 µM", "setting": "[5]", "result": 51.3, "unit": "%"}, {"measurement": "RatioGI50", "setting": "[6]", "result": 7.5}, {"measurement": "inhibition", "setting": "[7]", "result": "> 121", "unit": "%"}, {"measurement": "GI50", "setting": "[8]", "result": 89, "unit": "nM"}, {"measurement": "RatioGI50", "setting": "[9]", "result": 36.8}, {"measurement": "RatioGI50", "setting": "[10]", "result": 1.1}, {"measurement": "Activity", "setting": "[11]", "result": 32.1, "unit": "%"}, {"measurement": "Activity", "setting": "[12]", "result": 8.5, "unit": "%"}, {"measurement": "Activity", "setting": "[13]", "result": 10.17, "unit": "%"}, {"measurement": "viability at 3 µM", "setting": "[14]", "result": 86, "unit": "%"}, {"measurement": "GI50", "setting": "[15]", "result": 60, "unit": "nM"}, {"measurement": "Activity", "setting": "[16]", "result": "inactive"}, {"measurement": "GI50", "setting": "[17]", "result": 97, "unit": "nM"}, {"measurement": "GI50", "setting": "[18]", "result": 790, "unit": "nM"}, {"measurement": "GI50", "setting": "[19]", "result": 23, "unit": "nM"}, {"measurement": "GI50", "setting": "[20]", "result": 380, "unit": "nM"}, {"measurement": "inhibition", "setting": "[21]", "result": 100, "unit": "%"}, {"measurement": "Activity", "setting": "[22]", "result": "inactive"}, {"measurement": "GI50", "setting": "[23]", "result": 150, "unit": "nM"}, {"measurement": "GI50", "setting": "[24]", "result": 82, "unit": "nM"}, {"measurement": "viability at 1 µM", "setting": "[25]", "result": 97.7, "unit": "%"}, {"measurement": "RatioGI50", "setting": "[26]", "result": 6.5}, {"measurement": "Activity", "setting": "[27]", "result": 1.17, "unit": "%"}, {"measurement": "GI50", "setting": "[28]", "result": 2940, "unit": "nM"}, {"measurement": "GI50", "setting": "[29]", "result": 51, "unit": "nM"}, {"measurement": "Activity", "setting": "[30]", "result": 1.69, "unit": "%"}]}, {"smiles": "CC[C@@]1(O)C(=O)OCc2c1cc1n(c2=O)Cc2cc3ccccc3nc2-1", "note": "[CAMPTOTHECIN]", "values": [{"measurement": "GI50", "setting": "[1]", "result": 6, "unit": "nM"}, {"measurement": "GI50", "setting": "[15]", "result": 3, "unit": "nM"}, {"measurement": "GI50", "setting": "[18]", "result": 2, "unit": "nM"}, {"measurement": "inhibition", "setting": "[21]", "result": 58, "unit": "%"}, {"measurement": "GI50", "setting": "[24]", "result": 19, "unit": "nM"}, {"measurement": "inhibition", "setting": "[31]", "result": "Active"}, {"measurement": "GI50", "setting": "[28]", "result": 7530, "unit": "nM"}]}, {"smiles": "CC[n+]1c(-c2ccccc2)c2cc(N)ccc2c2ccc(N)cc21", "values": [{"measurement": "Activity", "setting": "[32]", "result": "Active"}]}]}
